rRNA inh HTS – reduced GFP signal of wild-type E. coli, primary screen, bacterial rRNA inhibitor project, GFP/RFP fluorescence, OD600, single point. E. coli WT GFP vs humanized-ribosome RFP mutants, 24 h; stronger effect = lower value; DMSO median 0, no signal -100. hit rate 1.6% among 350,000. GFP signal change (wild-type ribosome), % (test concentration not listed);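 active = significant combined selectivity score with lowered wild-type GFP, culture density cut under 30%, mutant RFP and density less affected; inactive = any of these conditions unmet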
PGC1a acetyl inh – inhibitors of PGC1a acetylation signal, primary screen, cell-based, U2OS, AlphaScreen, inhibitor mode; AlphaScreen anti-acetyl-lysine; with virally co-expressed GCN5 acetyltransferase; inhibition, % at 15.6 µM; hit rate 0.17% among 350,000;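 active = every replicate shows inhibition of at least 40%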;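 note: 0% = neutral control wells and 100% = positive control wells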
Casp6 inh – human caspase-6 inhibitors, primary screen, biochemical, VEID-R110 fluorescence, single point, set 2. purified caspase-6, Z-VEID-R110 cleavage fluorescence. inhibition, % at 12.5 µM. hit rate 0.53% among 350,000;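 active = mean inhibition across replicates at least about 35%, with every replicate also reaching that limit, limit read from the data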;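 note: 0% = median of neutral control wells and 100% = no fluorescence left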
S100A4 MyoIIA – inhibitors of S100A4-myosin IIA peptide binding, primary screen, biochemical, fluorescence polarization, TAMRA-MyoIIA peptide. Protein S100-A4 (Homo sapiens), P26447. inhibition, % at 10.7 µM. AID 652163, 2013. hit rate 0.14% among 360,000;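 active = mean inhibition of at least 70% across replicates, with every replicate also reaching that level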
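Test system: S100A4 monomer protein; Medium: HEPES pH 7.2 with CaCl2, KCl, NaCl, DTT, Triton; Probe or stimulus: TAMRA-labelled myosin IIA heavy-chain peptide probe, 5 nM; Doses: one dose per compound; Times: polarization read 5 min after assay mix addition, stable 5–60 min; Benchmarks: neutral control DMSO, positive control TFP.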
ARNT-TACC3 inh – disruptors of ARNT/TACC3 protein interaction, primary screen, biochemical, AlphaScreen, single concentration; Transforming acidic coiled-coil-containing protein 3 (Homo sapiens), Q9Y6A5; AlphaScreen His-ARNT PAS-B/GST-TACC3 binding, luminescence; TACC3 fragment carries E629A point mutation; inhibition, % at 9.99 µM; hit rate 0.66% among 390,000; AID 623870, 2012;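 active = mean inhibition of replicates at least 50% and at least half of replicates each reaching 50%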;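 note: 0% = complete ARNT plus TACC3 wells and 100% = ARNT alone without TACC3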
ERAP1 HTS inh – human ERAP1 aminopeptidase inhibitors, primary screen, biochemical, single point, plate reader; Endoplasmic reticulum aminopeptidase 1 (Homo sapiens), Q9NZ08; recombinant ERAP1, Leu-AMC fluorescence, 60 min; inhibition, % at 10.7 µM; hit rate 0.15% among 340,000;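 active = mean replicate inhibition of at least 30%, or all replicates individually reaching that 30% level; inactive = mean below 30% and not every replicate reaching it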;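 note: 0% = neutral control wells and 100% = L-leucinethiol positive control wells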
Target sequence (Q9NZ08 whole entry, looked up): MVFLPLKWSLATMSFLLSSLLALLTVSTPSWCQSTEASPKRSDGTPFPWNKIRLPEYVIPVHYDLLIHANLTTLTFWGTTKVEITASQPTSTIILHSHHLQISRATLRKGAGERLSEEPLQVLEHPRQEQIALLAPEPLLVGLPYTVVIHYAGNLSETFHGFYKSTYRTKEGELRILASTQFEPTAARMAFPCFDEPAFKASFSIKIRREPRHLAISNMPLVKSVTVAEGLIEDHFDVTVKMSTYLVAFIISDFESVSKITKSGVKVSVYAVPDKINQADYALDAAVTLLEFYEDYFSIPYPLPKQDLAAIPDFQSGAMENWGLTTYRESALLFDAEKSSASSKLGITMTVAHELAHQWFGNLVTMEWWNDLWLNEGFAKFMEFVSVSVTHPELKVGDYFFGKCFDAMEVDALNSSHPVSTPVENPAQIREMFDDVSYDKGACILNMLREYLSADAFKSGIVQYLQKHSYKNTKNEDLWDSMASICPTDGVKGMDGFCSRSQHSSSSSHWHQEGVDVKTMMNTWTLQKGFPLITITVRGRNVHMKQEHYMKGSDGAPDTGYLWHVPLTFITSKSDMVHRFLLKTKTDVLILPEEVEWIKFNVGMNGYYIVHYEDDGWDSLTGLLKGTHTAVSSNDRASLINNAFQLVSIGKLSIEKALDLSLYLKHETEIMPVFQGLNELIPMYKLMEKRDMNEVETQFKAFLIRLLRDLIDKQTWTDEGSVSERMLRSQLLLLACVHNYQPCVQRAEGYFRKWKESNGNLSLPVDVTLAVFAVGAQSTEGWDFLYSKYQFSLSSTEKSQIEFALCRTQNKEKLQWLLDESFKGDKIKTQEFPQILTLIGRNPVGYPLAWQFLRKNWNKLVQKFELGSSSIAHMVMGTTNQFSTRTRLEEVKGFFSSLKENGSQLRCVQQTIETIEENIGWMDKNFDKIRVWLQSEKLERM
CASP1 counter – human caspase-1 inhibitors, dose response, selectivity assay for caspase-6 inhibitor project, biochemical, Z-YVAD-R110 fluorescence, cherry-pick, set 2. shares compounds with Casp6 inh. purified caspase-1, Z-YVAD-R110 cleavage fluorescence. activity change, negative = inhibition, % at 35 µM. 100 tested, under 10 active. AID 743289, 2014;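 active = compounds lowering fluorescence whose fitted half-maximal concentration is no more than twice their top tested dose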
An asterisk follows results filed as active; / = no result given. In the library only some 2.4% were active in any assay of this set; here they are far more common.

SMILES	rRNA inh HTS	PGC1a acetyl inh	Casp6 inh	S100A4 MyoIIA	ARNT-TACC3 inh	ERAP1 HTS inh	CASP1 counter
CC[C@H](CO)Oc1cc(NCc2cccc(N)c2)c2ncn(C(C)C)c2c1	-5	/	46*	6	/	/	-4
CC(C)NC(=O)N(C)C[C@@H]1Oc2ccc(NC(=O)NC3CCCCC3)cc2CC(=O)N([C@@H](C)CO)C[C@@H]1C	4	-2	/	9	-13	3	/
CO[C@H]1CN(C)C(=O)c2cc(NC(C)=O)ccc2OC[C@@H](C)N(C(=O)CC2CC2)C[C@H]1C	-1	1	56*	-13	-20	17	-8
O=C1NC(=O)C(=Cc2ccccc2[N+](=O)[O-])S1	-12	-14	67*	-6	-21	2	4
COc1ccc(/C(O)=C2/C(=O)C(=O)N(Cc3cccnc3)C2c2ccncc2)cc1F (stereo unspecified)	/	-5	/	/	2	/	/
O=C(Nc1ccc2nc3n(c(=O)c2c1)CCCCC3)c1c(F)ccc([N+](=O)[O-])c1F	-22*	/	60*	4	-8	-3	14
O=C(COC(=O)c1ccc([N+](=O)[O-])s1)Nc1ccc(F)cc1	-51	-106	98*	-1	27	-1	2
Cc1ccc(NC(=O)c2ccc(-n3cncn3)c([N+](=O)[O-])c2)cc1	/	/	/	/	-2	/	/
O=[N+]([O-])c1ccc2c(c1)C(N1CCN(CCO)CC1)Cc1ccc(F)cc1S2 (stereo unspecified)	-2	-4	2	7	/	1	/
Oc1cc2c(cc1O)[C@H]1c3ccc(O)c(O)c3OC[C@@]1(O)C2	-17	0	37*	-5	-3	22	-2
O=C(/C=C/c1cn(CC(O)CN2CCCCC2)c2ccccc12)c1cccs1 (stereo unspecified)	/	/	/	/	17	/	/
COc1cc(N(C(C)=O)c2ccc(O)c(C(=O)O)c2)c2ncccc2c1	12	/	44*	4	/	4	-2
CCN(CC(=O)NC1CCS(=O)(=O)C1)Cc1nc2c(Br)cc(Br)cc2c(=O)[nH]1 (stereo unspecified)	-2	11	3	0	2	3	/
O=C(C[C@H]1C[C@@H]2c3cc(NC(=O)c4ccc5c(c4)OCO5)ccc3O[C@@H]2[C@@H](CO)O1)NCc1ccc(Cl)cc1	-12	-7	-1	3	6	4	/
C/C(CC(=O)N1CCCC1)=N\NC(=O)c1cc2ccccc2cc1O	-37	/	39*	-2	/	/	13
CO[C@@H]1CN(C)C(=O)c2ccc(NC(=O)C3CC3)cc2OC[C@@H](C)N(C(=O)c2cnccn2)C[C@@H]1C	4	-3	1	-10	/	2	/
COc1cc(NC(C)CCCN)c2ncccc2c1 (stereo unspecified)	/	12	91*	19	36*	3	1
CCC(=O)Nc1ccc2c(c1)C(=O)N(C)[C@H]1CC[C@@H](CC(=O)NCC3CC3)O[C@@H]1CO2	7	1	-2	-12	-18	-2	/
Cc1cc(C=O)c(C)n1-c1cc(C(=O)O)cc(C(=O)O)c1	17	-2	41*	-2	-12	4	7
C[C@@H]1CN([C@@H](C)CO)C(=O)CCCn2nncc2CO[C@@H]1CN(C)C(=O)Nc1cccc(C(F)(F)F)c1	-11	1	-2	-1	7	-2	/
COCCN(C(=O)CSc1ncccn1)c1c(N)n(Cc2ccccc2)c(=O)[nH]c1=O	8	/	-1	0	0	1	/
CC(C)Nc1nc(-c2ccccc2)nnc1-c1ccccc1	4	/	-5	-14	-10	0	/
Cc1ccc(S(=O)(=O)Nc2csc(C)c2C(=O)O)cc1	0	/	61*	-3	/	/	-3
Cc1cccc(/C=N/NC(=O)c2ccc(NC(=O)c3ccccc3C)cc2)n1	3	/	-2	-2	11	-5	/
O=C(N/N=C/c1cccc([N+](=O)[O-])c1)c1cc(-c2ccc3c(c2)OCO3)n[nH]1	-12	-4	-1	1	-5	12	/
SMILES	rRNA inh HTS	PGC1a acetyl inh	Casp6 inh	S100A4 MyoIIA	ARNT-TACC3 inh	ERAP1 HTS inh	CASP1 counter
C[C@@H]1CN([C@H](C)CO)C(=O)c2cc(-c3ccccc3F)cnc2O[C@@H]1CN(C)Cc1ccc(F)cc1	0	-3	0	7	/	-2	/
CC(=O)Nc1ccc2c(c1)C(=O)N(C)C[C@@H](C)[C@@H](CN(C)C(=O)OC(C)(C)C)O2	1	/	/	/	/	/	/
CCOc1c(O)ccc(/C=C2\SC(=S)NC2=O)c1[N+](=O)[O-]	-38	-9	61*	-3	35	9	9
O=C(COC(=O)c1ccc([N+](=O)[O-])s1)Nc1ccccc1	/	12	/	/	2	/	0
O=P(c1ccccc1)(c1ccccc1)c1cc(S(=O)(=O)O)ccc1O	1	/	77*	-4	-13	2	5
O=C(Nc1ccc(S(=O)(=O)Nc2cnc3ccccc3n2)cc1)c1ccc(Cl)c([N+](=O)[O-])c1	-21	-6	62*	3	13	5	-4
Cn1cnnc1SCC(=O)Nc1ncc([N+](=O)[O-])s1	-11	0	39*	-2	6	-3	-4
Cc1noc(C)c1NC(=O)N(C)C[C@@H]1Oc2ccc(NC(=O)CCCCCC(=O)Nc3ccccc3N)cc2C(=O)N([C@@H](C)CO)C[C@@H]1C	0	3	-2	7	-9	-3	/
CCCC[n+]1ccn(-c2nc3ccccc3nc2[N-]S(=O)(=O)c2ccccc2)c1	14	-2	2	-3	-2	4	/
[O-][n+]1onc2c1CCc1c-2nn(-c2ccccc2Cl)[n+]1[O-]	83	2	82*	-5	3	3	-1
C[C@@H]1CN([C@H](C)CO)C(=O)c2cccc(NC(=O)Nc3ccc(F)cc3)c2O[C@H]1CN(C)Cc1ccc(Oc2ccccc2)cc1	-2	-9	-1	7	11	0	/
COCCN(C(=O)COC(=O)c1cc2c(s1)CCC2)c1c(N)n(Cc2ccccc2)c(=O)[nH]c1=O	-6	-5	80*	-9	0	1	-1
O=C(COC(=O)c1ccc([N+](=O)[O-])s1)Nc1cccc(S(=O)(=O)NC2=NCCCCC2)c1	2	/	98*	-1	29	-3	13
O=C(C[C@H]1CC[C@@H](NC(=O)c2ccncc2)[C@@H](CO)O1)Nc1ccc(-c2ccccc2)cc1	-2	10	2	-13	/	-3	/
O=c1cc2c(=O)oc3cc(O)c(O)oc3c2c(O)c1O	7	-2	95*	-4	13*	14	-8

High-throughput results: PubChem BioAssay, Broad Institute
